E-sel inducer: E-selectin induction in HUVECs, primary screen, imaging, HUVEC, immunofluorescence imaging, single point; normalized: neutral wells 0, TNF-alpha wells 100; activation, % at 7.58 µM; 260,000 tested, 0.37% active; AID 686992, 2013;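 active = mean E-selectin-positive cell signal at least 10% of the positive control, reached in at least 60% of replicates, without over 20% cell loss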
Target sequence (P16581 whole entry, looked up): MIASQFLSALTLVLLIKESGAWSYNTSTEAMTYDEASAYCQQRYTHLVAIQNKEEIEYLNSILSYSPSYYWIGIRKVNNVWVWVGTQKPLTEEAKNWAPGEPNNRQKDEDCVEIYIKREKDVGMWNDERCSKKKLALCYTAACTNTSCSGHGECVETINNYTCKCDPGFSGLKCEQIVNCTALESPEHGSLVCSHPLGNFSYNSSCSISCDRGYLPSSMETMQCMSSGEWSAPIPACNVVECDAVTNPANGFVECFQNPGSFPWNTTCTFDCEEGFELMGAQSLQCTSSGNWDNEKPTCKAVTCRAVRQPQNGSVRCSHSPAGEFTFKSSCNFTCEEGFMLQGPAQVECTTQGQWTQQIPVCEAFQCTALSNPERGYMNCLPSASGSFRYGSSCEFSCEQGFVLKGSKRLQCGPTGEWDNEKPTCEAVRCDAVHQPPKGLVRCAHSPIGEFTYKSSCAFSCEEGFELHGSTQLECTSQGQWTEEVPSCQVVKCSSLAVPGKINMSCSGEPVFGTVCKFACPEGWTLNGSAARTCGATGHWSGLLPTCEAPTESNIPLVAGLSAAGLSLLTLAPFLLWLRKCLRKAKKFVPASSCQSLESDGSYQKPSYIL
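Assay system: HUVEC primary endothelial cells. Input: 3,000 HUVEC seeded per well. Doses: one compound dose added by pin transfer. Read-out basis: % PE-positive cells. Benchmarks: TNF-alpha high, DMSO low. Detection: immunofluorescence imaging. Buffer or medium: EGM-2, gelatin.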
Numbers stand for hits; - = inactive; ! = repeats disagree. Only a selection was taken, and hits are over-represented in it overall.

SMILES	E-sel inducer
C[C@@H]1CN([C@H](C)CO)C(=O)Cc2cc(NC(=O)CCCCCC(=O)Nc3ccccc3N)ccc2O[C@H]1CN(C)Cc1ccc2c(c1)OCO2	-
CN(CC(=O)Nc1ccc(S(N)(=O)=O)cc1)C1CCCCC1	-
COc1ccc(C#Cc2ccc3c(c2)O[C@H](CN(C)C(=O)Nc2cccc(OC)c2)[C@H](C)CN([C@@H](C)CO)S3(=O)=O)cc1	-
O=C(CCc1ccccc1)NCC(=O)N/N=C/c1ccc2c(c1)OCO2	-
O=C(Nc1cc(F)ccc1F)N[C@@H]1CC[C@@H](CCn2cc(C3CCCC3)nn2)O[C@H]1CO	-
C[C@H](CO)N1C[C@H](C)[C@@H](CN(C)Cc2ccc(Cl)c(Cl)c2)Oc2ccc(NC(=O)CCCCCC(=O)Nc3ccccc3N)cc2CC1=O	-
C[C@@H]1CN([C@H](C)CO)C(=O)c2cccc(NC(=O)Nc3ccc(F)cc3)c2O[C@H]1CN(C)C(=O)NC1CCCCC1	66
C[C@H](CO)N1C[C@H](C)[C@@H](CN(C)Cc2ccncc2)Oc2c(NS(C)(=O)=O)cccc2C1=O	-
COc1ccc(S(=O)(=O)N(C)C[C@H]2OCCCC[C@H](C)Oc3ccc(NC(=O)Nc4cccc5ccccc45)cc3C(=O)N([C@@H](C)CO)C[C@@H]2C)cc1	-
CO[C@@H]1CN(C)C(=O)c2cc(NC(C)=O)ccc2OC[C@H](C)N(C(=O)C2CCCCC2)C[C@@H]1C	-
CCn1c(CNc2ccc(Cl)cc2)nnc1SCC#N	56.5
COc1ccc(/C=C2/SC(=S)N(CC(=O)O)C2=O)cc1OCc1ccc(Cl)cc1	-
CCC(C)NC(=O)CSc1nc2cc(S(=O)(=O)N3CCOCC3)ccc2n1CC (configuration not stated)	-
CC(C)NC(=O)N1[C@H](CO)[C@@H](c2ccccc2)[C@@H]1CNC(=O)CN(C)C	-
C[C@@H]1CN([C@@H](C)CO)C(=O)c2cccc(NC(=O)CCCCCC(=O)Nc3ccccc3N)c2O[C@@H]1CN(C)Cc1ccccc1	-
C[C@@H]1CN([C@H](C)CO)C(=O)c2cc(NC(=O)c3ccncc3)ccc2O[C@H]1CN(C)S(=O)(=O)c1ccc(Cl)cc1	-
C[n+]1c(-c2ccccc2)cc2c(=Cc3ccccc3)c3ccccc3n21	220.4
CC(C)n1c2ccccc2c2cc([N+](=O)[O-])ccc21	-
COc1ccc(S(=O)(=O)NCc2csc(-c3cccnc3)n2)cc1	-
O=C(NCC[C@@H]1CC[C@@H](NC(=O)c2ccncc2)[C@H](CO)O1)Nc1ccc(Cl)cc1	-
CN(C)CC(=O)N1CCCCN2[C@H](CO)[C@@H](c3ccc(-c4cccnc4)cc3)[C@@H]2C1	-
C[C@H](CO)N1C[C@H](C)[C@H](CN(C)Cc2ccc(Oc3ccccc3)cc2)Oc2ccc(NC(=O)CCCCCC(=O)Nc3ccccc3N)cc2CC1=O	50
COc1ccc(S(=O)(=O)Nc2ccc3c(c2)C(=O)N([C@H](C)CO)C[C@H](C)[C@H](CN(C)Cc2ccc(Cl)c(Cl)c2)O3)cc1	-
CCn1c(CCC(=O)O)nc2cc(S(=O)(=O)N3CCOCC3)ccc21	117
COc1ccc(NC(=O)N(C)C[C@@H]2OCCCC[C@H](C)Oc3ccc(NC(=O)CCCN(C)C)cc3C(=O)N([C@H](C)CO)C[C@@H]2C)cc1	-
SMILES	E-sel inducer
CCOC(=O)C1CCCN(C(=O)c2cc(S(=O)(=O)N(C)C)ccc2N2CCCC2)C1 (configuration not stated)	428.1
CC1CCC(NC(=O)CCN2C(=O)C3CC=CCC3C2=O)CC1 (configuration not stated)	-
CN(C)c1ccc(/C=C/c2ccc3c4ccccc4ccc3[n+]2-c2ccccc2)cc1	217.5
Cc1noc(C)c1S(=O)(=O)N(C)C[C@H]1OCCCC[C@H](C)Oc2ccc(NC(=O)Cc3ccccc3)cc2C(=O)N([C@H](C)CO)C[C@H]1C	-
C[C@@H]1CN([C@@H](C)CO)C(=O)Cc2cc(NC(=O)Nc3ccc4c(c3)OCO4)ccc2O[C@@H]1CN(C)S(=O)(=O)c1cccs1	-
C[C@@H]1CN([C@@H](C)CO)C(=O)Cc2cc(NC(=O)CCCCCC(=O)Nc3ccccc3N)ccc2O[C@@H]1CN(C)S(=O)(=O)c1ccccc1	-
O=C(C[C@H]1C=C[C@@H](NC(=O)C2CC2)[C@@H](CO)O1)NCc1ccncc1	-
O=[N+]([O-])c1ccc(C=Nc2ccccc2)cc1	-
C[C@H](CO)N1C[C@H](C)[C@@H](CN(C)Cc2ccc(O)cc2)OCc2ccccc2-c2c(n(C)c3ccccc23)C1=O	-
O=C(CCN1C(=O)C2C3C=CC(C3)C2C1=O)Nc1ccccc1 (configuration not stated)	-
O=C(C[C@@H]1CC[C@H](NC(=O)c2ccncc2)[C@@H](CO)O1)NCCc1ccncc1	-
COc1ccc(S(=O)(=O)N(C)C[C@@H]2Oc3c(NC(=O)Nc4c(C)noc4C)cccc3C(=O)N([C@@H](C)CO)C[C@@H]2C)cc1	-
C[C@@H]1CN([C@H](C)CO)C(=O)c2cc(NC(=O)Cc3ccccc3)ccc2O[C@H]1CN(C)C(=O)NC1CCCCC1	71
CN(C)CC#Cc1ccc([C@@H]2[C@@H](CO)N3C(=O)CN(C(=O)c4ccccc4)C[C@@H]23)cc1	-
CC(C)NC(=O)N(C)C[C@@H]1Oc2cc(C#C[C@H](C)O)ccc2S(=O)(=O)N([C@H](C)CO)C[C@H]1C	-
O=S(=O)(Nc1cccc(Oc2cnccn2)c1)c1ccc(F)cc1	40
O=C(c1ccccn1)N1C[C@H]2[C@@H](c3ccccc31)[C@@H](CO)N2C(=O)Cc1ccccc1	-
COc1ccccc1OCCNC(=O)C1CC(=O)N(c2ccc3c(c2)OCCO3)C1 (configuration not stated)	-
O=C(NC1CCCC1)[C@@H]1[C@@H](CO)[C@@H]2Cn3c(cccc3=O)[C@@H]2N1CCc1ccccc1	-
Cc1ccc(N/N=C(\C#N)C(N)=S)cc1C	-
C[C@@H]1CN([C@@H](C)CO)C(=O)c2cc(NC(=O)Nc3cccc4ccccc34)ccc2O[C@@H](C)CCCCO[C@@H]1CN(C)S(=O)(=O)c1cccs1	-
COc1ccc(S(=O)(=O)Nc2ccc3c(c2)C(=O)N([C@H](C)CO)C[C@@H](C)[C@@H](CN(C)C(=O)Nc2cccc4ccccc24)O3)cc1	75
COc1ccc(S(=O)(=O)N(C)C[C@H]2Oc3ccc(NC(=O)NC(C)C)cc3CC(=O)N([C@H](C)CO)C[C@@H]2C)cc1	-
CCN(CC)c1ccc(S(=O)(=O)N2CCOCC2)cc1NC(=O)CSc1ccccc1	-
CO[C@H]1CN(C)C(=O)c2ccc(NS(=O)(=O)c3ccc(Cl)cc3)cc2OC[C@H](C)N(C(=O)NC(C)C)C[C@H]1C	-
CC(C)CC#Cc1ccc2c(c1)O[C@@H](CN(C)Cc1ccncc1)[C@@H](C)CN([C@H](C)CO)S2(=O)=O	-
O=[N+]([O-])c1cc(S(=O)(=O)Nc2ccccc2)ccc1N1CCN(c2ccccc2)CC1	-
CNC[C@H]1Oc2ccc(NS(=O)(=O)c3ccc(OC)cc3)cc2CC(=O)N([C@@H](C)CO)C[C@H]1C	-
